From ChEMBL document CHEMBL1128486, “Farnesyl diphosphate-based inhibitors of Ras farnesyl protein transferase” (J Med Chem, 1995)

Target: Protein farnesyltransferase (Sus scrofa)
Test: Inhibition of pig brain farnesyl transferase
Details: read-out: I50

CC(C)=CCC/C(C)=C/CC/C(C)=C/CNC(=O)C(CP(=O)(O)O)C(=O)O (centres undefined) gave an IC50 of 0.075 µM.

Target: T1, Squalene synthase (Rattus norvegicus, UniProt Q02769)
T1 sequence (Q02769 whole entry): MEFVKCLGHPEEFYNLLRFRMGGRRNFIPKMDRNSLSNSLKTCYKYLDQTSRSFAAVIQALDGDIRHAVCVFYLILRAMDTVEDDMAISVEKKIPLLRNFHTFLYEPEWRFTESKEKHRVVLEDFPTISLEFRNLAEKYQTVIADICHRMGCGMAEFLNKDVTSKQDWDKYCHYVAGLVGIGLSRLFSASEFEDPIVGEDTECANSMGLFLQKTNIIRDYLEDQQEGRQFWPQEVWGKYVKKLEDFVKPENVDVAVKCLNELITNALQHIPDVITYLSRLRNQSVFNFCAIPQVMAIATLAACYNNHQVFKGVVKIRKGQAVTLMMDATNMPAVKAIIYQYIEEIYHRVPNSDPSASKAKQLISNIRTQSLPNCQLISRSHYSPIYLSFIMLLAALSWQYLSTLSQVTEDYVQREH
Test: Inhibition of squalene synthase
Details: read-out: I50
In short: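 Squalene synthetase was prepared from rat liver microsomes and used for I50 determination.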

CC(C)=CCC/C(C)=C/CC/C(C)=C/CNC(=O)C(CP(=O)(O)O)C(=O)O (centres undefined) showed an IC50 of 516 µM.

Target: Mevalonate kinase (Rattus norvegicus, UniProt P17256)
Test: Inhibition of mevalonate kinase
Details: read-out: I50
In short: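 Mevalonate kinase was purified to homogeneity from rat liver and used for inhibition measurement.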

Mevalonate kinase, sequence (P17256 whole entry): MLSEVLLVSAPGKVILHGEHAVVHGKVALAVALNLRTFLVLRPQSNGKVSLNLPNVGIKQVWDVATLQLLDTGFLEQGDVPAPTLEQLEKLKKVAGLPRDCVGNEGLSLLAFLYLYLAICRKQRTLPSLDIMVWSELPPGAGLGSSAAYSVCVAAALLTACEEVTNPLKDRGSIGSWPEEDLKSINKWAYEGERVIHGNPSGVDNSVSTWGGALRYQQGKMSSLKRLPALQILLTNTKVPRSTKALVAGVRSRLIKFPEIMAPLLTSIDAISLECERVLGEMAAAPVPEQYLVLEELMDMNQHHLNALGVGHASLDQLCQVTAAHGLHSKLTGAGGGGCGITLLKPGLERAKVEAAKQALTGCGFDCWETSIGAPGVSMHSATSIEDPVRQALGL

For CC(C)=CCC/C(C)=C/CC/C(C)=C/CNC(=O)C(CP(=O)(O)O)C(=O)O (centres undefined), the IC50 was greater than 200 µM.

Target: Protein farnesyltransferase (Sus scrofa)
Test: Inhibition of pig brain farnesyl transferase
Details: read-out: I50
Remark: another data set of the same source

Going from CC(C)=CCC/C(C)=C/CC/C(C)=C/CNC(=O)CCP(=O)(O)O to CC(C)=CCC/C(C)=C/CC/C(C)=C/CNC(=O)CP(=O)(O)O, the IC50 rises from 4.6 µM to 41.5 µM (9-fold).

Work on CC(C)=CCC/C(C)=C/CC/C(C)=C/CNC(=O)CC(=O)O yielded an IC50 of 115 µM.

Target: Protein farnesyltransferase (Sus scrofa)
Test: Inhibition of pig brain farnesyl transferase
Details: read-out: I50
Remark: another data set of the same source

First: CC(C)=CCC/C(C)=C/CC/C(C)=C/C(=O)N[C@H](CCC(=O)O)C(=O)O
Second: CC(C)=CCC/C(C)=C/CC/C(C)=C/C(=O)N[C@@H](CCC(=O)O)C(=O)O
The IC50 of the first is 2.6-fold higher: 30 µM for the first, 11.5 µM for the second. The second is the more potent here.

Compared with CC(C)=CCC/C(C)=C/CC/C(C)=C/C(=O)N[C@H](CP(=O)(O)O)C(=O)O, CC(C)=CCC/C(C)=C/CC/C(C)=C/C(=O)N[C@@H](CP(=O)(O)O)C(=O)O is 2-fold lower in IC50: 0.5 µM for the first, 0.25 µM for the second. The second is the more potent here.

First: CC(C)=CCC/C(C)=C/CC/C(C)=C/CN(C)C(=O)C(CP(=O)(O)O)C(=O)O (centres undefined)
Second: CC(C)=CCC/C(C)=C/CC/C(C)=C/CCNC(=O)C(CP(=O)(O)O)C(=O)O (centres undefined)
The IC50 of the first is 34-fold lower: 0.53 µM for the first, 17.8 µM for the second. The first is the more potent here.

Going from CC(C)=CCC/C(C)=C/CC/C(C)=C/C(=O)N[C@@H](CC(=O)O)C(=O)O to CC(C)=CCC/C(C)=C/CC/C(C)=C/C(=O)N[C@H](CC(=O)O)C(=O)O, the IC50 rises from 12.6 µM to 25 µM (2-fold).

First: CC(C)=CCC/C(C)=C/CC/C(C)=C/CNC(=O)CCC(=O)O
Second: CC(C)=CCC/C(C)=C/CC/C(C)=C/CC(=O)N[C@H](CP(=O)(O)O)C(=O)O
The IC50 of the first is 4400-fold higher: 220 µM for the first, 0.05 µM for the second. The second is the more potent here.

Going from CC(C)=CCC/C(C)=C/CC/C(C)=C/CC(=O)N[C@@H](CP(=O)(O)O)C(=O)O to CC(C)=CCC/C(C)=C/CCC(C)(C)CCNC(=O)C(CP(=O)(O)O)C(=O)O (centres undefined), the IC50 rises from 1.7 µM to 55 µM (32-fold).

CCCCCCCCCCCCNC(=O)C(CP(=O)(O)O)C(=O)O (centres undefined) gave an IC50 of 9 µM.
